Source: ChEMBL document CHEMBL4513216, “Probing the Open Global Health Chemical Diversity Library for Multistage-Active Starting Points for Next-Generation Antimalarials” (ACS Infect Dis, 2020)

Test: Toxicity liver stage against HepG2, at 10uM
Assay type: cell-based
Parameters: test concentration 10 uM, cell line HepG2-A16-CD81EGFP
Conditions: human, HepG2-A16-CD81EGFP cells; read-out: INHIBITION
In short: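 Uninfected HepG2-A16-CD81EGFP cells, 3 × 10^3 per well, 1536-well, plated on prespotted compound at 10 μM final, parasite-free screening media added to match infected plates; puromycin 10 μM positive, DMSO 0.5% negative; run in parallel with 48 h PbLuc assay at 37 °C, 5% CO2; viability by CellTiter-Glo luminescence, normalized to controls.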

Row | Structure (SMILES) | cytotoxicity at 10 µM [%]
1 | O=C(Cc1ccccc1)N1CC[C@@H]2CNS(=O)(=O)[C@@H]2CC1 | -9.88
2 | Cc1nnc2n1CCN(Cc1ncc(-c3ccc(F)cc3)o1)C2 | -10.7
3 | COCCN1CCC(CN(Cc2ccncc2)C2CCCCC2)CC1 | -2.91
4 | O=C(c1cnc(-c2ccccn2)s1)N1CCCC1Cn1cccn1 (configuration not stated) | -5
5 | O=S(=O)(N1CCOCC1)N1CCCC1Cn1cccn1 (configuration not stated) | -8.18
6 | CCC[C@@H]1CN(C(=O)CCc2ccco2)C[C@H]1NS(C)(=O)=O | -3.73
7 | c1ccc(CO[C@@H]2C[C@H]3CN(c4ncccn4)CCN3C2)cc1 | 0.472
8 | Cc1ccccc1S(=O)(=O)CCOC(C)C | 0.456
9 | OC1CCN(c2nc(-c3ccccc3)no2)CC1 | -9.57
10 | CCC(CC)CN1CCC2(CCCN(c3ncccn3)C2)C1 (configuration not stated) | -83.5
11 | CCN(Cc1ccncc1)c1nc(C)nc2oc(C)nc12 | -50.6
12 | CCCS(=O)(=O)NC(C)C(=O)NCc1ccnc(N2CCCC2)c1 (configuration not stated) | -13.6
13 | CN1CC[C@H](c2nnc(-c3cncn3C)o2)C1 | -2.88
14 | c1ccc(COCCN2CCc3[nH]cnc3C2c2ccoc2)cc1 (configuration not stated) | 6.62
15 | O=C(C1CCOCC1)N1C[C@H]2CCC[C@@]2(COc2cccnc2)C1 | -1.18
16 | Cc1cc(C)c(CNC(=O)N2CCCC2c2ccccn2)c(=O)[nH]1 (configuration not stated) | 1.17
17 | FC(F)(F)CCc1ccnc(N2CCN(Cc3ccncc3)CC2)n1 | -21.2
18 | Cc1nnc2n1CCN(Cc1ncc(-c3ccccc3)o1)C2 | -3.78
19 | CC(C)c1nccn1C1CCCN(C(=O)CN(C)C2CC2)C1 (configuration not stated) | -4.3
20 | Cc1cnc(C(=O)N2CCCn3c(nc(CN(C)C)cc3=O)C2)cn1 | -5.93
21 | COCCN(Cc1ccccc1Cl)C(=O)c1c(C)cc(C)[nH]c1=O | -5.6

Row | Structure (SMILES) | cytotoxicity at 10 µM [%]
22 | Cc1occc1C(=O)N1CCCC2(CCN(c3ccsc3)C2=O)C1 (configuration not stated) | -70.7
23 | CNc1ncccc1CN1CCN(C)CC(C(=O)N(C)C)C1 (configuration not stated) | 16.1
24 | O=C(Nc1cc(C(F)(F)F)c[nH]c1=O)c1ccco1 | -8.28
25 | Cc1nc(C2(NCC(=O)NC(=O)NCC(F)(F)F)CCCCC2)no1 | 18.4
26 | CC(C)NC(=O)CC1COC2(CCN(Cc3ccccc3)CC2)C1 (configuration not stated) | 6.38
27 | CC(C)Nc1nc(N2CCOCC2)nc2c1CN(CC(=O)N(C)C)CC2 | 7.77
28 | O=C(NCCO)c1sc2ncccc2c1C1CNCCO1 (configuration not stated) | 11.2
29 | CCc1nc(CCNc2ncccc2C#N)sc1C | 15.4
30 | Cc1nn(C)cc1-c1ccnc(N(C)Cc2ccon2)n1 | -8.71
31 | CNS(=O)(=O)c1ccc(C(=O)N2CCCCC2c2ccc(C)cc2)o1 (configuration not stated) | -9.8
32 | Cc1noc(C)c1NC(=O)N1CCC(NC(=O)OC(C)(C)C)CC1 | 4
33 | N#CCC1CC(c2ccc(F)cc2)=NO1 (configuration not stated) | -2.37
34 | CNC(=O)CS(=O)(=O)C1CCN(S(=O)(=O)c2ccccc2Cl)CC1 | 11.7
35 | CN(C)C(=O)N1Cc2ccccc2C2(CCN(C3CCOCC3)CC2)C1 | 7.21
36 | NCc1cn(-c2ccccc2C(=O)NCc2cccc(Cl)c2)cn1 | 4.14
37 | Cc1noc(C)c1CNc1cccc(C(=O)N2CCCC(O)C2)c1 (configuration not stated) | -6.08
38 | O=C1CCC2(CCN(Cc3ccsc3)CC2)N1Cc1ccccc1 | 0.552
39 | CN(C)C(CNCc1nc(-c2ccsc2)no1)c1ccco1 (configuration not stated) | 10.2
40 | O=C(NCCC1CN(C2CCCC2)CCO1)c1cc(=O)[nH]c(=O)[nH]1 (configuration not stated) | 0.0145
41 | O=C(Nc1nc2c(s1)CCC2)NC1CCCC1 | -8.6
42 | COC(=O)c1sc(C(NC(=O)c2ccccc2)C2CC2)nc1C (configuration not stated) | 0.0726

Row | Structure (SMILES) | cytotoxicity at 10 µM [%]
43 | O=S(=O)(C1CC1)N1CCO[C@H]2[C@@H](Oc3cccnc3)CC[C@@H]21 | -5.96
44 | CCCS(=O)(=O)N1C[C@@H]2CN(Cc3ccoc3)CCO[C@@H]2C1 | -117
45 | CNc1ncc(CN(C)Cc2cc(O)c3cc(F)ccc3n2)cn1 | 1.95
46 | COc1cccc(CNC2CCSC2)c1OC (configuration not stated) | 2.25
47 | Cc1cc(C2CCCN2Cc2nc3ccccc3o2)on1 (configuration not stated) | -17
48 | CCCOCC1CCN(C(=O)Cn2cccc(C(F)(F)F)c2=O)C1 (configuration not stated) | -16.3
49 | O=C(c1cnc(NCc2cccnc2)c(Cl)c1)N1CCCCC1 | 8.89
50 | CNC(=O)CN(C(=O)c1ccc(SC)o1)c1cccc(F)c1 | 10.3
51 | Cc1cc2n(n1)CC(CNC1CCN(C3CC3)CC1)CN2 (configuration not stated) | 4.16
52 | CCc1cnc2c(c1Nc1cccc(OC)c1)c(=O)n(C)c(=O)n2C | 12.6
53 | Cc1noc(C)c1C(=O)N(C)C(C)c1ccc(S(C)(=O)=O)cc1 (configuration not stated) | 4.96
54 | Cc1nc(CN2CCC23CCN(C(=O)c2ccncc2)CC3)cs1 | 0.933
55 | CCN(C)CC1CCN(C(=O)Nc2ccc(-c3cc[nH]n3)cc2)C1 (configuration not stated) | -6.25
56 | N#Cc1ccnc(N2CCN(CC(O)c3cc(F)ccc3F)CC2)c1 (configuration not stated) | 1.31
57 | CCN(C(=O)c1ccc2nnc(C3CCN(C)C3)n2c1)C(C)C (configuration not stated) | -112
58 | O=C(c1cccnc1N1CCOCC1)N1CCCC1Cn1cccn1 (configuration not stated) | -2.53
59 | CCn1nc(C)c(CNC(=O)NCC(C)(O)c2ccccc2)c1C (configuration not stated) | -7.12
60 | COCCN1CCC2(CC1)CC(c1ccccc1)C(=O)N2C (configuration not stated) | 7.91
61 | Cn1cnc2c1CCN(Cc1ccc(C(=O)N3CCCC3)cc1)C2 | -8.62
62 | Cc1nnc(NC(=O)CSCc2cc(=O)n3ccccc3n2)s1 | 1.5
63 | CS(=O)(=O)N1CCC2(CC1)CC(NCC1CC1)c1ccccc12 (configuration not stated) | -111

Row | Structure (SMILES) | cytotoxicity at 10 µM [%]
64 | O=S(=O)(NC1CCC12CCN(CC1CC1)CC2)c1ccccc1 (configuration not stated) | -7.82
65 | CC(OCC(F)(F)F)C(=O)NCc1ccc(-n2cncn2)nc1 (configuration not stated) | -2.55
66 | Cc1ccc(C(=O)NS(=O)(=O)c2ccccc2Cl)c(=O)[nH]1 | -8.81
67 | CCc1nc(C2CCCN(C(=O)c3ccc4c(c3)nnn4C)C2)no1 (configuration not stated) | -3.3
68 | COc1c(C)cnc(CN2CCCC(c3noc(C4CC4)n3)C2)c1C (configuration not stated) | -1.62
69 | CSc1nccc(NCC2CNCCO2)n1 (configuration not stated) | 2.56
70 | Cc1nc(C)n(CC2CCCN(c3ncnc4sccc34)C2)n1 (configuration not stated) | 36.2
71 | COc1cc(Br)c(S(=O)(=O)NC(=O)C(C)OC)cc1OC (configuration not stated) | -22.9
72 | Cc1cc2nc(C(C)C)cc(NCc3ccncc3)n2n1 | 2.63
73 | CC(c1cc(F)ccc1F)N(C)C(=O)NCc1ccnc(N(C)C)c1 (configuration not stated) | -16.8
74 | Cc1noc(C)c1C(=O)NCc1ccc(N2CCOCC2)nc1 | -7.91
75 | COc1ccc(CCNCc2c(C)nn(C)c2N(C)C)cc1OC | -11.3
76 | Cc1cc(C(=O)N2C[C@H](c3ccccc3)[C@@H](N)C2)c2ccc(F)cc2n1 | 3.96
77 | CN1CC[C@H]2CN(C(=O)c3csc(Cc4ccccc4)n3)C[C@H]21 | -2.45
78 | CN(CC(=O)N1CCCC1c1noc(C2CC2)n1)S(C)(=O)=O (configuration not stated) | -8.2
79 | O=C1CC(c2ncc(-c3ccc4c(c3)OCCO4)[nH]2)CN1C1CC1 (configuration not stated) | -4.62
80 | CCCN(C)C(=O)c1ccc2c(c1)[nH]c(=O)n2CCOCC | -30.6
81 | CCOc1ccc(N(CCC#N)C(=O)c2ccnc(SC)c2)cc1 | -2.6
82 | CCOCCCOC(=O)c1ccc2c(c1)[nH]c(=O)n2C | 3.54
